Reference: ChEMBL document CHEMBL5724801, “EUbOPEN Chemogenomics Library - Multiplex” (2024)
Values joined by “and” are separate entries in the source; they are usually repeats but may differ in a detail not shown here. Identical values can stand only once.

System: Fibroblast
Assay: Multiplex assay against human fibroblast
Type: toxicity, cell-based
In short: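 At seeding, live cells were stained with Hoechst33342, BioTracker Green Microtubule Cytoskeleton Dye, MitoTracker Red and Annexin V Alexa Fluor 680. After compound addition they were imaged on a CQ1 microscope at 37°C and 5% CO2, and CellPathfinder machine-learning gating sorted them into Hoechst high-intensity objects or normal cells, with normal cells further split into healthy, pyknosed or fragmented nuclei and pyknosed cells into mitotic or apoptotic. Tubulin, mitochondrial-mass and membrane-permeability phenotypes are given as per cents of cells with healthy nuclei.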

[1] = 12 h, 1 µM, compound concentration 1 uM
[2] = 12 h, 10 µM, compound concentration 10 uM
[3] = 24 h, 1 µM, compound concentration 1 uM
[4] = 24 h, 10 µM, compound concentration 10 uM
[5] = 48 h, 1 µM, compound concentration 1 uM
[6] = 48 h, 10 µM, compound concentration 10 uM

Compound: CCn1c(-c2ccncc2)cc2c1CCNC2=O
- Population Apoptotic (%) [1]: 13.79% and 16.67%
- Population Fragmented Nuclei (%) [1]: 13.56% and 3.83%
- Population Healthy Nuclei (%) [1]: 70.06% and 79.78%
- Population Hoechst High Intensity Objects (%) [1]: 0%
- Population Membrane Permeable-Phenotype (%) [1]: 2.42% and 2.74%
- Population Mitochondria Different-Phenotype (%) [1]: 8.06% and 6.85%
- Population Mitotic Cells (%) [1]: 86.21% and 83.33%
- Population Normal (%) [1]: 100%
- Population Pyknosed Nuclei (%) [1]: 16.38% and 16.39%
- Population Tubulin-Different-Phenotype (%) [1]: 12.9% and 11.64%
- Total Cell Count [1]: 177 and 183
- Population Healthy Nuclei (%) [2]: 69.44% and 89.58%
- Population Hoechst High Intensity Objects (%) [2]: 0%
- Population Membrane Permeable-Phenotype (%) [2]: 6.4% and 2.91%
- Population Mitochondria Different-Phenotype (%) [2]: 11.2% and 12.79%
- Population Mitotic Cells (%) [2]: 88.89% and 60%
- Population Normal (%) [2]: 100%
- Population Pyknosed Nuclei (%) [2]: 15% and 7.81%
- Population Tubulin-Different-Phenotype (%) [2]: 12% and 12.79%
- Total Cell Count [2]: 180 and 192
- Population Apoptotic (%) [3]: 19.51% and 13.16%
- Population Healthy Nuclei (%) [3]: 62.05% and 74.05%
- Population Hoechst High Intensity Objects (%) [3]: 0%
- Population Membrane Permeable-Phenotype (%) [3]: 4.96% and 1.46%
- Population Mitochondria Different-Phenotype (%) [3]: 7.44% and 7.3%
- Population Mitotic Cells (%) [3]: 80.49% and 86.84%
- Population Normal (%) [3]: 100%
- Population Pyknosed Nuclei (%) [3]: 21.03% and 20.54%
- Population Tubulin-Different-Phenotype (%) [3]: 16.53% and 14.6%
- Total Cell Count [3]: 195 and 185
- Population Healthy Nuclei (%) [4]: 70.39% and 84.97%
- Population Hoechst High Intensity Objects (%) [4]: 0%
- Population Membrane Permeable-Phenotype (%) [4]: 7.14% and 3.66%
- Population Mitochondria Different-Phenotype (%) [4]: 6.35% and 12.8%
- Population Mitotic Cells (%) [4]: 92.86% and 57.69%
- Population Normal (%) [4]: 100%
- Population Pyknosed Nuclei (%) [4]: 15.64% and 13.47%
- Population Tubulin-Different-Phenotype (%) [4]: 10.32% and 17.07%
- Total Cell Count [4]: 179 and 193
- Population Apoptotic (%) [5]: 33.33%
- Population Fragmented Nuclei (%) [5]: 17.79% and 7.69%
- Population Healthy Nuclei (%) [5]: 75% and 86.54%
- Population Hoechst High Intensity Objects (%) [5]: 0%
- Population Membrane Permeable-Phenotype (%) [5]: 3.85% and 5%
- Population Mitotic Cells (%) [5]: 66.67%
- Population Normal (%) [5]: 100%
- Population Pyknosed Nuclei (%) [5]: 7.21% and 5.77%
- Population Tubulin-Different-Phenotype (%) [5]: 23.08% and 22.22%
- Total Cell Count [5]: 208
- Population Apoptotic (%) [6]: 11.76% and 35.14%
- Population Fragmented Nuclei (%) [6]: 16.11% and 6.99%
- Population Healthy Nuclei (%) [6]: 65% and 73.12%
- Population Hoechst High Intensity Objects (%) [6]: 0%
- Population Membrane Permeable-Phenotype (%) [6]: 0% and 11.03%
- Population Mitochondria Different-Phenotype (%) [6]: 20.51% and 11.76%
- Population Mitotic Cells (%) [6]: 88.24% and 64.86%
- Population Normal (%) [6]: 100%
- Population Pyknosed Nuclei (%) [6]: 18.89% and 19.89%
- Population Tubulin-Different-Phenotype (%) [6]: 6.84% and 18.38%
- Total Cell Count [6]: 180 and 186

Compound: CN1CC[C@@]23CCCC[C@@H]2[C@@H]1Cc1ccc(O)cc13.O=C(O)C(O)C(O)C(=O)O
- Population Apoptotic (%) [1]: 6.98% and 13.16%
- Population Fragmented Nuclei (%) [1]: 5.26% and 4.9%
- Population Healthy Nuclei (%) [1]: 69.59% and 79.59%
- Population Hoechst High Intensity Objects (%) [1]: 0%
- Population Membrane Permeable-Phenotype (%) [1]: 1.68% and 2.05%
- Population Mitochondria Different-Phenotype (%) [1]: 8.4% and 8.21%
- Population Mitotic Cells (%) [1]: 93.02% and 86.84%
- Population Normal (%) [1]: 100%
- Population Pyknosed Nuclei (%) [1]: 25.15% and 15.51%
- Population Tubulin-Different-Phenotype (%) [1]: 15.97% and 20.51%
- Total Cell Count [1]: 171 and 245
- Population Apoptotic (%) [2]: 8.2% and 12.82%
- Population Fragmented Nuclei (%) [2]: 8.77% and 7.24%
- Population Healthy Nuclei (%) [2]: 64.47% and 79.31%
- Population Hoechst High Intensity Objects (%) [2]: 0%
- Population Membrane Permeable-Phenotype (%) [2]: 2.72% and 2.17%
- Population Mitochondria Different-Phenotype (%) [2]: 6.12% and 5.65%
- Population Mitotic Cells (%) [2]: 91.8% and 87.18%
- Population Normal (%) [2]: 100%
- Population Pyknosed Nuclei (%) [2]: 26.75% and 13.45%
- Population Tubulin-Different-Phenotype (%) [2]: 14.29% and 18.26%
- Total Cell Count [2]: 228 and 290
- Population Apoptotic (%) [3]: 13.16% and 10.71%
- Population Fragmented Nuclei (%) [3]: 6.63% and 3.19%
- Population Healthy Nuclei (%) [3]: 72.38% and 85.66%
- Population Hoechst High Intensity Objects (%) [3]: 0%
- Population Membrane Permeable-Phenotype (%) [3]: 0% and 2.79%
- Population Mitochondria Different-Phenotype (%) [3]: 9.92% and 5.12%
- Population Mitotic Cells (%) [3]: 86.84% and 89.29%
- Population Normal (%) [3]: 100%
- Population Pyknosed Nuclei (%) [3]: 20.99% and 11.16%
- Population Tubulin-Different-Phenotype (%) [3]: 17.56% and 14.88%
- Total Cell Count [3]: 181 and 251
- Population Apoptotic (%) [4]: 17.74% and 18.92%
- Population Fragmented Nuclei (%) [4]: 9.16% and 7.39%
- Population Healthy Nuclei (%) [4]: 68.13% and 79.58%
- Population Hoechst High Intensity Objects (%) [4]: 0%
- Population Membrane Permeable-Phenotype (%) [4]: 2.15% and 2.21%
- Population Mitochondria Different-Phenotype (%) [4]: 5.38% and 4.42%
- Population Mitotic Cells (%) [4]: 82.26% and 81.08%
- Population Normal (%) [4]: 100%
- Population Pyknosed Nuclei (%) [4]: 22.71% and 13.03%
- Population Tubulin-Different-Phenotype (%) [4]: 19.89% and 17.7%
- Total Cell Count [4]: 273 and 284
- Population Apoptotic (%) [5]: 30.77% and 40%
- Population Fragmented Nuclei (%) [5]: 9.57% and 5.1%
- Population Healthy Nuclei (%) [5]: 84.21% and 89.02%
- Population Hoechst High Intensity Objects (%) [5]: 0%
- Population Membrane Permeable-Phenotype (%) [5]: 0.57% and 3.52%
- Population Mitotic Cells (%) [5]: 69.23% and 60%
- Population Normal (%) [5]: 100%
- Population Pyknosed Nuclei (%) [5]: 6.22% and 5.88%
- Population Tubulin-Different-Phenotype (%) [5]: 6.82% and 14.54%
- Total Cell Count [5]: 209 and 255
- Population Apoptotic (%) [6]: 15.38% and 35.29%
- Population Fragmented Nuclei (%) [6]: 6.34% and 8.95%
- Population Healthy Nuclei (%) [6]: 88.81% and 85.62%
- Population Hoechst High Intensity Objects (%) [6]: 0%
- Population Membrane Permeable-Phenotype (%) [6]: 0.84% and 4.1%
- Population Mitochondria Different-Phenotype (%) [6]: 6.72% and 1.87%
- Population Mitotic Cells (%) [6]: 84.62% and 64.71%
- Population Normal (%) [6]: 100%
- Population Pyknosed Nuclei (%) [6]: 4.85% and 5.43%
- Population Tubulin-Different-Phenotype (%) [6]: 7.56% and 19.4%
- Total Cell Count [6]: 268 and 313

Compound: C=CCN1C[C@H](C(=O)N(CCCN(C)C)C(=O)NCC)C[C@@H]2c3cccc4[nH]cc(c34)C[C@H]21 [CABERGOLINE]
- Population Apoptotic (%) [1]: 69% and 35%
- Population Fragmented Nuclei (%) [1]: 13% and 20%
- Population Healthy Nuclei (%) [1]: 78% and 46%
- Population Hoechst High Intensity Objects (%) [1]: 6%
- Population Membrane Permeable-Phenotype (%) [1]: 0% and 4%
- Population Mitochondria Different-Phenotype (%) [1]: 2% and 1%
- Population Mitotic Cells (%) [1]: 30% and 64%
- Population Normal (%) [1]: 93%
- Population Tubulin-Different-Phenotype (%) [1]: 26% and 25%
- Total Cell Count [1]: 186 and 144
- Population Apoptotic (%) [2]: 50% and 35%
- Population Fragmented Nuclei (%) [2]: 25% and 44%
- Population Healthy Nuclei (%) [2]: 64% and 39%
- Population Hoechst High Intensity Objects (%) [2]: 3% and 5%
- Population Membrane Permeable-Phenotype (%) [2]: 0% and 6%
- Population Mitochondria Different-Phenotype (%) [2]: 11% and 10%
- Population Mitotic Cells (%) [2]: 50% and 64%
- Population Normal (%) [2]: 96% and 94%
- Population Pyknosed Nuclei (%) [2]: 10% and 16%
- Population Tubulin-Different-Phenotype (%) [2]: 46% and 53%
- Total Cell Count [2]: 248 and 178
- Population Apoptotic (%) [3]: 68% and 44%
- Population Fragmented Nuclei (%) [3]: 15% and 24%
- Population Healthy Nuclei (%) [3]: 74% and 46%
- Population Hoechst High Intensity Objects (%) [3]: 4% and 6%
- Population Membrane Permeable-Phenotype (%) [3]: 1% and 3%
- Population Mitochondria Different-Phenotype (%) [3]: 3%
- Population Mitotic Cells (%) [3]: 31% and 55%
- Population Normal (%) [3]: 95% and 93%
- Population Pyknosed Nuclei (%) [3]: 10% and 29%
- Population Tubulin-Different-Phenotype (%) [3]: 33% and 39%
- Total Cell Count [3]: 198 and 132
- Population Apoptotic (%) [4]: 73% and 43%
- Population Fragmented Nuclei (%) [4]: 28% and 43%
- Population Healthy Nuclei (%) [4]: 65% and 46%
- Population Hoechst High Intensity Objects (%) [4]: 1% and 10%
- Population Membrane Permeable-Phenotype (%) [4]: 0% and 2%
- Population Mitochondria Different-Phenotype (%) [4]: 7% and 5%
- Population Mitotic Cells (%) [4]: 26% and 56%
- Population Normal (%) [4]: 98% and 89%
- Population Pyknosed Nuclei (%) [4]: 5% and 9%
- Population Tubulin-Different-Phenotype (%) [4]: 44% and 53%
- Total Cell Count [4]: 274 and 181
- Population Apoptotic (%) [5]: 56% and 58%
- Population Fragmented Nuclei (%) [5]: 15% and 24%
- Population Healthy Nuclei (%) [5]: 75% and 54%
- Population Hoechst High Intensity Objects (%) [5]: 5% and 7%
- Population Membrane Permeable-Phenotype (%) [5]: 0% and 6%
- Population Mitochondria Different-Phenotype (%) [5]: 6% and 1%
- Population Mitotic Cells (%) [5]: 43% and 41%
- Population Normal (%) [5]: 94% and 92%
- Population Pyknosed Nuclei (%) [5]: 8% and 21%
- Population Tubulin-Different-Phenotype (%) [5]: 34% and 33%
- Total Cell Count [5]: 189 and 156
- Population Apoptotic (%) [6]: 72% and 46%
- Population Fragmented Nuclei (%) [6]: 24% and 52%
- Population Healthy Nuclei (%) [6]: 68% and 37%
- Population Hoechst High Intensity Objects (%) [6]: 4% and 5%
- Population Membrane Permeable-Phenotype (%) [6]: 1% and 6%
- Population Mitochondria Different-Phenotype (%) [6]: 4% and 11%
- Population Mitotic Cells (%) [6]: 27% and 53%
- Population Normal (%) [6]: 95% and 94%
- Population Pyknosed Nuclei (%) [6]: 6% and 9%
- Population Tubulin-Different-Phenotype (%) [6]: 46% and 44%
- Total Cell Count [6]: 282 and 170
